In ChEMBL document CHEMBL1124216, “A novel class of potential central nervous system agents. 3-Phenyl-2-(1-piperazinyl)-5H-1-benzazepines” (1988):

Key:
Assay type in all cases: functional
Mus musculus [1] = experiment: Concentration of compound that causes catalepsy in the mice when administered perorally; conditions: po
Method in brief: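 Male Std-ddY mice were dosed orally, vehicle 0.5% aqueous tragacanth. At 2 h, forepaws were placed on a rod 4.5 cm high. Failure to remove the paws within 30 s in three successive trials was scored cataleptic. ED50 was the dose giving catalepsy in 50% of mice (Litchfield-Wilcoxon).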

Mus musculus [2] = experiment: Inhibition of conditioned avoidance response in mice when administered perorally; conditions: po
Method in brief: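 One-way active avoidance in male Std-ddY mice in a dark/light two-compartment box. Mice trained to move to the lit side on a warning stimulus to escape floor shock; groups of 10 avoiding at >80% in 10 trials. Compound po in 0.5% tragacanth. ED50 is the dose halving avoidance rate (Litchfield-Wilcoxon).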

Mus musculus [3] = experiment: Antiexploratory activity (EXPL) of mice determined by an antimex activity meter, 10 mg/kg of dose was administered perorally; conditions: route oral
Method in brief: (§1)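 Male Std-ddY mice (20-25 g), five per dose, given compound orally in 0.5% aqueous tragacanth. Two hours later each mouse was placed in the activity-meter cage and locomotor activity was counted for 3 min. Suppression is expressed as percent inhibition of control. ED50 (dose giving 50% inhibition) calculated by Litchfield-Wilcoxon.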

Mus musculus [4] = experiment: Concentration of compound that causes ptosis in the mice when administered perorally; conditions: po
Method in brief: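 Five male Std-ddY mice per group were dosed orally in 0.5% aqueous tragacanth. At 2 h, eyelid closure was scored macroscopically (8 open to 0 fully closed). Group mean scores formed a dose-response curve. ED50 was the dose reducing the mean score to 50%.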

Mus musculus [5] = experiment: (§2) 3,4 -Dihydroxy phenylacetic acid (DOPAC) levels in mouse brain at 10 mg/kg dose.
Method in brief: (§3)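 Male Std-ddY mice (20-25 g) dosed orally with compound dissolved or suspended in 0.5% aqueous tragacanth. DOPAC measured fluorometrically after purification by column chromatography on Sephadex G-10 and QAE-Sephadex. Brains from five mice per compound pooled for the determination.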

Mus musculus [6] = experiment: (§4) 3,4 -Dihydroxy phenylacetic acid (DOPAC) levels in mouse brain at 50 mg/kg dose.; method in brief: as §3
Rattus norvegicus = experiment: Inhibition of self stimulation response in rats when administered perorally.; conditions: po
Method in brief: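 Male Wistar HLA rats (300-400 g) with chronic electrodes implanted in the lateral posterior hypothalamus; only rats lever-pressing steadily at 50-100/min were used. Compound given po in 0.5% tragacanth. Self-stimulation counted for 10 min before and 2 h after dosing. ED50 is the dose giving ≥50% rate inhibition in 50% of rats (Litchfield-Wilcoxon).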

Mus musculus [7] = experiment: Antiexploratory activity (EXPL) of mice determined by an antimex activity meter, when administered perorally; conditions: po; method in brief: as §1
Mus musculus [8] = experiment: Antiexploratory activity (EXPL) of mice determined by an antimex activity meter, 50 mg/kg of dose was administered perorally; conditions: route oral; method in brief: as §1
Canis familiaris [9] = experiment: Inhibition of apomorphine induced emesis in dogs at 2 mg/kg of dose.; conditions: Canis lupus familiaris
Method in brief: (§5)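 Beagle dogs (10-15 kg), groups of three, given compound po in a gelatin capsule; 2 h later apomorphine hydrochloride 0.3 mg/kg sc. Vomiting counted for 1 h; mean inhibition as percent of control. ED50 is the dose giving 50% inhibition of emesis, by Litchfield-Wilcoxon.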

Mus musculus [10] = experiment: The homovanillic acid (HVA)levels in mouse brain at 50 mg/kg of dose.
Method in brief: (§6)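 Male Std-ddY mice (20-25 g) dosed orally with compound in 0.5% aqueous tragacanth (solution or suspension). Brain homovanillic acid (HVA) determined by a published method. Brains from five mice per compound pooled for one determination.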

Canis familiaris [11] = experiment: Inhibition of apomorphine induced emesis in dogs when administered perorally; conditions: Canis lupus familiaris, po; method in brief: as §5
Mus musculus [12] = experiment: The homovanillic acid (HVA)levels in mouse brain at 10 mg/kg of dose.; method in brief: as §6
Mus musculus [13] = experiment: Antiexploratory activity (EXPL) of mice determined by an antimex activity meter, 10 mg/kg of dose was administered perorally; No inhibition; conditions: route oral
Canis familiaris [14] = experiment: Inhibition of apomorphine induced emesis in dogs at 1 mg/kg of dose.; conditions: Canis lupus familiaris; method in brief: as §5
Mus musculus [15] = experiment: Antiexploratory activity (EXPL) of mice determined by an antimex activity meter, 50 mg/kg of dose was administered perorally; potent inhibition; conditions: route oral
Mus musculus [16] = experiment: as §2; remark: listed apart in the source
Method in brief: (§7)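 Male Std-ddY mice, 20-25 g, dosed orally with compound in 0.5% aqueous tragacanth. DOPAC was measured fluorometrically after purification by column chromatography on Sephadex G-10 and QAE-Sephadex. Brains from five mice per compound were pooled for each determination.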

Mus musculus [17] = experiment: Antireserpine activity (RES) of mice after peroral administration of 50 mg/kg of compound; Slight inhibition (31-50%); conditions: route oral
Mus musculus [18] = experiment: Exploratory activity of mice determined by an antimex activity meter, 10 mg/kg of dose was administered perorally; conditions: route oral
Mus musculus [19] = experiment: Exploratory activity of mice determined by an antimex activity meter, 50 mg/kg of dose was administered perorally; conditions: Mus musculus, po
Method in brief: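 Male Std-ddY mice (20-25 g), five per dose; compound in 0.5% aqueous tragacanth given orally. Two hours later each mouse placed in an Animex activity meter cage and locomotor activity counted for 3 min. Mean suppression expressed as percent inhibition of control; ED50 by Litchfield-Wilcoxon.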

Mus musculus [20] = experiment: The homovanillic acid (HVA) levels in mouse brain at 10 mg/kg of dose.
Method in brief: (§8)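 Mice dosed orally in 0.5% aqueous tragacanth; brains of five mice per compound pooled. Homovanillic acid measured in brain extracts and reported as brain level.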

Mus musculus [21] = experiment: as §4; method in brief: as §7; remark: listed apart in the source
Mus musculus [22] = experiment: The homovanillic acid (HVA) levels in mouse brain at 50 mg/kg of dose.; method in brief: as §8
Mus musculus [23] = experiment: Antipentylene tetrazole activity was determined in mice when administered perorally; conditions: po
Method in brief: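 Groups of five male Std-ddY mice received compound orally in 0.5% tragacanth, then pentylenetetrazole 175 mg/kg ip. Blockade of the tonic extensor component scored as anticonvulsant. ED50 was the dose protecting 50% of animals (Litchfield-Wilcoxon).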

Mus musculus [24] = experiment: Antireserpine activity (RES) of mice after peroral administration of 100 mg/kg of compound; No inhibition; conditions: route oral
Mus musculus [25] = experiment: Antitremorine activity(TRM) of mice after peroral administration of 100 mg/kg of compound; No inhibition; conditions: route oral
Mus musculus [26] = experiment: Antiexploratory activity (EXPL) of mice determined by an antimex activity meter,100 mg/kg of dose was administered perorally; Slight inhibition (31-50%)
Mus musculus [27] = experiment: Antimaximal electroshock seizure activity was determined in mice when administered perorally; conditions: po
Mus musculus [28] = experiment: Antimaximal electroshock seizure (MES) activity in mice after peroral administration of 100 mg/kg of compound; 3/5; conditions: route oral
Mus musculus [29] = experiment: Antiexploratory activity (EXPL) of mice determined by an antimex activity meter, 50 mg/kg of dose was administered perorally; No inhibition; conditions: route oral
Mus musculus [30] = experiment: Antimaximal electroshock seizure (MES) activity in mice after peroral administration of 100 mg/kg of compound; 0/5; conditions: route oral
Mus musculus [31] = experiment: Antireserpine activity (RES) of mice after peroral administration of 100 mg/kg of compound; Moderate inhibition (51-71%); conditions: route oral
Mus musculus [32] = experiment: Antimaximal electroshock seizure (MES) activity in mice after peroral administration of 100 mg/kg of compound; 4/5; conditions: route oral
Mus musculus [33] = experiment: Antiexploratory activity (EXPL) of mice determined by an antimex activity meter,100 mg/kg of dose was administered perorally; No inhibition
Mus musculus [34] = experiment: Antitremorine activity(TRM) of mice after peroral administration of 100 mg/kg of compound; conditions: route oral
Mus musculus [35] = experiment: Antimaximal electroshock seizure (MES) activity in mice after peroral administration of 10 mg/kg of compound; 0/5; conditions: route oral
Mus musculus [36] = experiment: Antitremorine activity(TRM) of mice after peroral administration of 10 mg/kg of compound; No inhibition; conditions: route oral
Mus musculus [37] = experiment: Antitremorine activity(TRM) of mice after peroral administration of 50 mg/kg of compound; No inhibition; conditions: route oral
Mus musculus [38] = experiment: Antiexploratory activity (EXPL) of mice determined by an antimex activity meter, 100 mg/kg of dose was administered perorally; conditions: route oral

CN(C)CCCN1c2ccccc2Sc2ccc(Cl)cc21 [CHLORPROMAZINE]
ED50 (Mus musculus [1]): 7.81 mg/kg
ED50 (Mus musculus [2]): 5.59 mg/kg
inhibition in vivo at 10 mg/kg (Mus musculus [3]): 46.3%
ED50 (Mus musculus [4]): 24.9 mg/kg
Control % at 10 mg/kg (Mus musculus [5]): 232%
Control % at 50 mg/kg (Mus musculus [6]): 303%
ED50 (Rattus norvegicus): 6.68 mg/kg
ED50 (Mus musculus [7]): 8.26 mg/kg
inhibition in vivo at 50 mg/kg (Mus musculus [8]): 90.1%
inhibition in vivo at 2 mg/kg (Canis familiaris [9]): 22.2%
Control % at 50 mg/kg (Mus musculus [10]): 304%
ED50 (Canis familiaris [11]): 4.53 mg/kg
Control % at 10 mg/kg (Mus musculus [12]): 203%

CCN1CCN(C2=Nc3ccccc3CC=C2c2ccc(F)cc2)CC1.Cl.Cl
inhibition in vivo at 10 mg/kg (Mus musculus [13]): < 30%
inhibition in vivo at 1 mg/kg (Canis familiaris [14]): 100%
inhibition in vivo at 50 mg/kg (Mus musculus [15]): > 71%
Control (Mus musculus [16]): 287%
inhibition in vivo at 50 mg/kg (Mus musculus [17]): 31%
inhibition in vivo at 10 mg/kg (Mus musculus [18]): 10.6%
inhibition in vivo at 50 mg/kg (Mus musculus [19]): 86.8%
Control (Mus musculus [20]): 432%
Control (Mus musculus [21]): 345%
Control (Mus musculus [22]): 461%

Cc1ccc2c(c1)CC=C(c1ccccc1)C(N1CCN(CCO)CC1)=N2.O=C(O)/C=C/C(=O)O
ED50 (Mus musculus [23]): 39.4 mg/kg
inhibition in vivo at 100 mg/kg (Mus musculus [24]): < 30%
inhibition in vivo at 100 mg/kg (Mus musculus [25]): < 30%
Inhibition (Mus musculus [26]): 31%
ED50 (Mus musculus [27]): 103 mg/kg
Activity (Mus musculus [28]): 3

CN1CCN(C2=Nc3ccccc3CC=C2c2cccc(Cl)c2)CC1.Cl.Cl
inhibition in vivo at 50 mg/kg (Mus musculus [29]): < 30%
Activity (Mus musculus [30]): 0
inhibition in vivo at 100 mg/kg (Mus musculus [31]): 51%

CCN1CCN(C2=Nc3ccc(C)cc3CC=C2c2ccccc2)CC1.Cl.Cl
Activity (Mus musculus [32]): 4
ED50 (Mus musculus [23]): 32.3 mg/kg
inhibition in vivo at 100 mg/kg (Mus musculus [24]): < 30%
Inhibition (Mus musculus [33]): <30%
inhibition in vivo at 100 mg/kg (Mus musculus [34]): > 71%
ED50 (Mus musculus [27]): 70.2 mg/kg
Activity (Mus musculus [35]): 0
inhibition in vivo at 10 mg/kg (Mus musculus [36]): < 30%

O=C(c1ccc(F)cc1)C1CCN(C2=Nc3ccccc3CC=C2c2ccc(Cl)cc2)CC1
inhibition in vivo at 50 mg/kg (Mus musculus [37]): < 30%
inhibition in vivo at 50 mg/kg (Mus musculus [29]): < 30%
Activity (Mus musculus [30]): 0
inhibition in vivo at 100 mg/kg (Mus musculus [24]): < 30%

Cl.Cl.OCCN1CCN(C2=Nc3ccc(F)cc3CC=C2c2ccccc2)CC1
Activity (Mus musculus [30]): 0
ED50 (Mus musculus [23]): > 500 mg/kg
inhibition in vivo at 100 mg/kg (Mus musculus [24]): < 30%
inhibition in vivo at 100 mg/kg (Mus musculus [25]): < 30%
ED50 (Mus musculus [27]): > 500 mg/kg
inhibition in vivo at 100 mg/kg (Mus musculus [38]): > 71%
